Results taken from ChEMBL document CHEMBL1150128, “New antioxidant hydroquinone derivatives from the algicolous marine fungus Acremonium sp” (J Nat Prod, 2002).
Active and inactive are the calls of the source. No cut-off for these calls is given here.

How the values were obtained:
[1] = tested on: Radical scavenging activity; assay: Antioxidant activity assessed as DPPH free radical scavenging activity at 50 ug/mL; type: functional
Outline: (§1)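 Ethanolic sample (1 mg/mL stock) is mixed with DPPH (1 mM stock) in EtOH, shaken briefly, and held at room temperature in the dark for 30 min. Radical scavenging is read as absorbance at 517 nm of sample versus control. Results are reported at the listed concentrations in µg/mL.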

[2] = tested on: Radical scavenging activity; assay: Antioxidant activity assessed as DPPH free radical scavenging activity at 25 ug/mL; type: functional; outline: as §1
[3] = tested on: Radical scavenging activity; assay: Antioxidant activity assessed as DPPH free radical scavenging activity at 500 ug/mL; type: functional; outline: as §1
[4] = molecular target: Human immunodeficiency virus type 1 reverse transcriptase (Human immunodeficiency virus 1) (UniProt Q72547); assay: Inhibition of HIV1 reverse transcriptase by ELISA
[5] = molecular target: Tyrosine-protein kinase Lck (Homo sapiens) (UniProt P06239); assay: Inhibition of p56lck by ELISA
[6] = tested on: Radical scavenging activity; assay: Antioxidant activity assessed as DPPH free radical scavenging activity at 5 ug/mL; type: functional; outline: as §1
[7] = Antioxidant activity assessed as inhibition of linolenic acid peroxidation at 37 ug/mL by TBARS assay; type: functional
Outline: (§2)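 Linolenic acid methyl ester (70 mM stock in EtOH) is oxidized with sample (1 or 0.2 mg/mL ethanolic stock) in 50 mM phosphate buffer pH 7.2 with SDS and FeSO4 in 0.025 M HCl. Incubation is 50 °C for 30 min, then covered at 60 °C for 30 min, then room temperature for 4 min. Readout is A532 minus A600, with % inhibition calculated against sample blank, control and blank.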

[8] = tested on: Radical scavenging activity; assay: Antioxidant activity assessed as DPPH free radical scavenging activity at 100 ug/mL; type: functional; outline: as §1
[9] = Antioxidant activity assessed as inhibition of linolenic acid peroxidation at 7.4 ug/mL by TBARS assay; type: functional; outline: as §2

Chain of Tyrosine-protein kinase Lck (Homo sapiens) (P06239 2-509 limits assumed): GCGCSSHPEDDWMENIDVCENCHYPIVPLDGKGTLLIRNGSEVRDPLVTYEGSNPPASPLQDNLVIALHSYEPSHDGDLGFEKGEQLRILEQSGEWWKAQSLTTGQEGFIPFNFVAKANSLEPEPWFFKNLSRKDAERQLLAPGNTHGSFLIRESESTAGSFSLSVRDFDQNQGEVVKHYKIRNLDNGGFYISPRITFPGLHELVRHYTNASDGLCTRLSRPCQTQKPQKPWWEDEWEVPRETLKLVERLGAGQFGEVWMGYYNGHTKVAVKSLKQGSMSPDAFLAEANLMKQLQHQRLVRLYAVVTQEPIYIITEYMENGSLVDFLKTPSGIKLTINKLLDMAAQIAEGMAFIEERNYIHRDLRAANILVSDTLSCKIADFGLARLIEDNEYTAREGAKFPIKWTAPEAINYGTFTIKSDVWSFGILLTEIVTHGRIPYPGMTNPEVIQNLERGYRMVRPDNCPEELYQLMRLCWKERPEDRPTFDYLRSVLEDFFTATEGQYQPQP

Activity [4] | Activity [5] | SMILES | Activity [1] [%] | Activity [2] [%] | Activity [3] [%] | Activity [6] [%] | inhibition [7] [%] | Activity [8] [%] | inhibition [9] [%]
inactive | inactive | CC(C)(O)C1Cc2cc(O)ccc2O1 (centres undefined) | 89.1 | 85.8 | 90.4 | 35.3 | 15.9 | 90.2 | –
inactive | inactive | C=C(C)C1Cc2c(O)ccc(O)c21 (centres undefined) | 90 | 85.5 | 90.1 | 26 | 35.5 | 90 | 13.9
– | – | Cc1cc(C(C)(C)C)c(O)c(C(C)(C)C)c1 | 41.1 | 24.2 | 89.8 | 6 | 43.9 | 63.8 | 36.2
– | – | COC(=O)C(CCC(=O)O)=C(C)C | 3.4 | – | 35.1 | – | – | 10.3 | -8.6
inactive | inactive | CC1(C)Oc2ccc(O)cc2CC1O (centres undefined) | 85.1 | 72.9 | 89.9 | 25.7 | 9.2 | 89.1 | -9.8
– | – | OC[C@H]1O[C@@H](Oc2ccc(O)cc2)[C@H](O)[C@@H](O)[C@@H]1O | 23.5 | 18.3 | 78.6 | 1.9 | – | 52.6 | –
– | – | C=C(C)C(CCC(=O)OC)C(=O)O (centres undefined) | 3.4 | – | 35.1 | – | – | 10.3 | -8.6
inactive | inactive | CC(C)=C(CCC(=O)O)C(=O)O | -0.5 | – | 15.3 | – | – | 3.8 | -9
inactive | inactive | C=C(C)C1Cc2c(O)ccc(O[C@@H]3O[C@H](CO)[C@@H](O)[C@H](O)[C@H]3O)c21 (some centres undefined) | 27.7 | 17.5 | 79.9 | 5.6 | – | 43 | –
– | – | COC(=O)CCC(C(=O)O)=C(C)C | 3.4 | – | 35.1 | – | – | 10.3 | -8.6
– | – | CC(C)(O)C(O)Cc1cc(O)ccc1O (centres undefined) | 90.7 | 90.2 | 82.9 | – | 16.6 | 89.9 | 2
